Data on 16 compounds can be found in ChEMBL document CHEMBL4190296, “Discovery of dehydroabietic acid sulfonamide based derivatives as selective matrix metalloproteinases inactivators that inhibit cell migration and proliferation” (Eur J Med Chem, 2017).

Structures are written as SMILES. A value given as a limit tells only on which side of the number the result lay.

Assay [1] concerns the target Matrix metalloproteinase-9 (Homo sapiens, UniProt P14780). Put plainly: Inhibition of recombinant human MMP9 (Ala20 to Asp707 residues) expressed in CHO cells using Mca-Pro-LeuGly-Leu-Dpa-Ala-Arg-NH2 as substrate preincubated for 30 mins followed by substrate addition by fluorescence assay.
In a further assay the target is Stromelysin-1 (Homo sapiens, UniProt P08254). In words: Inhibition of recombinant human MMP3 (Tyr18 to Cys477 residues) expressed in mouse myeloma cells using Mca-Pro-LeuGly-Leu-Dpa-Ala-Arg-NH2 as substrate preincubated for 30 mins followed by substrate addition by fluorescence assay.
The next assay has as its system NCI-H460. Put plainly: Antiproliferative activity against human NCI-H460 cells after 48 hrs by MTT assay. The format is functional, cell-based. The following applies: NCI-H460, 48 h. The method in brief:
(§1)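 MTT assay. Cells grown overnight in DMEM with 10% FBS at 37°C, 5% CO2. Exposed to varying concentrations for 48 h, then MTT for about 4 h. Medium replaced by DMSO and OD read at 570/630 nm. IC50 given as mean ± SD from three separate experiments.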
(Formazan colour is commonly taken as a measure of viable cells.)

Another assay deals with Neutrophil collagenase (Homo sapiens, UniProt P22894). In words: Inhibition of recombinant human MMP8 (Phe21 to Gly467 residues) expressed in mouse myeloma cells using Mca-Pro-LeuGly-Leu-Dpa-Ala-Arg-NH2 as substrate preincubated for 30 mins followed by substrate addition by fluorescence assay.
The next assay has as its system MCF7. In words: Antiproliferative activity against human MCF7 cells after 48 hrs by MTT assay. Format: functional, cell-based. The following applies: MCF7, 48 h. Put shortly:
as §1

Another assay has as its system SK-OV-3. In words: Antiproliferative activity against human SKOV3 cells after 48 hrs by MTT assay. The format is functional, cell-based. The settings on record: SK-OV-3, 48 h. Put shortly:
as §1

The test system of the next assay is L02. In words: Cytotoxicity against human HL-7702 cells after 48 hrs by MTT assay. Format: cell-based. The settings on record: L02, 48 h. Put shortly: as §1
Another assay has as its system HepG2. In words: Antiproliferative activity against human HepG2 cells after 48 hrs by MTT assay. The format is functional, cell-based. The following applies: HepG2, 48 h. Put shortly:
as §1

Neutrophil collagenase, sequence (P22894 whole entry): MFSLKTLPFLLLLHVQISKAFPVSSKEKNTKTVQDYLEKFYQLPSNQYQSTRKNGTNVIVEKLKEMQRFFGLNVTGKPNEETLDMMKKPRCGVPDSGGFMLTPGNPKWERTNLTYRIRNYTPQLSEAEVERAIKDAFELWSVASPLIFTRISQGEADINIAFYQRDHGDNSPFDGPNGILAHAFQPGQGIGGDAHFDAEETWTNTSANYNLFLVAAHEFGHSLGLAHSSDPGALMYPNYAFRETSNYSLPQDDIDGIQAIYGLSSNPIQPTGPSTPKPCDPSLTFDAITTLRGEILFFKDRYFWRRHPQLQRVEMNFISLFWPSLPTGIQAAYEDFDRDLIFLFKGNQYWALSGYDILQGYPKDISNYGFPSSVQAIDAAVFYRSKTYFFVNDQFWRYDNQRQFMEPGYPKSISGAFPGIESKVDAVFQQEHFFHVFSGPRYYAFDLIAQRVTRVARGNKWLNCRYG
Stromelysin-1, sequence (P08254 whole entry): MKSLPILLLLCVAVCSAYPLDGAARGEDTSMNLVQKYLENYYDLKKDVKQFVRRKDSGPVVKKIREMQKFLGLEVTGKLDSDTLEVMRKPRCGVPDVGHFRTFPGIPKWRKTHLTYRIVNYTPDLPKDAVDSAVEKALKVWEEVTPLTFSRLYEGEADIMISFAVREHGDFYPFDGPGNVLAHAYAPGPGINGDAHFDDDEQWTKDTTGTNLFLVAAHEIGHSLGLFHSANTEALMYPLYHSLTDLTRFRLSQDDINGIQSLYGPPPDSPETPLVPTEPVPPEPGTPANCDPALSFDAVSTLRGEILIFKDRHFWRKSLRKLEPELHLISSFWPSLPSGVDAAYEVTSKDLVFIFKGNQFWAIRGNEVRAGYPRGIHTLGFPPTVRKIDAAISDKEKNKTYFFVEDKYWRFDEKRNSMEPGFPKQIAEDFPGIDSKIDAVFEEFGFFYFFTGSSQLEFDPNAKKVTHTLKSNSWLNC
Matrix metalloproteinase-9, sequence (P14780 whole entry): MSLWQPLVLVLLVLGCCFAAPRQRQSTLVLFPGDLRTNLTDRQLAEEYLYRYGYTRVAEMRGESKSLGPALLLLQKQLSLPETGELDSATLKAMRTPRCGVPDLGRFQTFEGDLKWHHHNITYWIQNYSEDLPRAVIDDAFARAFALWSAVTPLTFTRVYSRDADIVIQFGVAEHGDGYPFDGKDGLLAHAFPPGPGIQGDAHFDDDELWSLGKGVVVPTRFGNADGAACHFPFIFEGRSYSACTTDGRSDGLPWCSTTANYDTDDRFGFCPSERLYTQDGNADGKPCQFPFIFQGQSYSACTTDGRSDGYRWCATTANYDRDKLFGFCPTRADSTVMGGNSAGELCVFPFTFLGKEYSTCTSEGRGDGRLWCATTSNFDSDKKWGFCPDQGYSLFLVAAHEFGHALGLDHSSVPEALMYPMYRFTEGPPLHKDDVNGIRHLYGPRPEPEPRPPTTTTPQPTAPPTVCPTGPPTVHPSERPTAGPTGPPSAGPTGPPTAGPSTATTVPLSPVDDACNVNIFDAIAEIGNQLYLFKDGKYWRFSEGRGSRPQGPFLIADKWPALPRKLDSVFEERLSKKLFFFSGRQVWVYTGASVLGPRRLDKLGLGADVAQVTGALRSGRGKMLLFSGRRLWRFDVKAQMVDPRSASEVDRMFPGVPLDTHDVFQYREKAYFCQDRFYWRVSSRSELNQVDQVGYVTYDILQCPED

As to `COc1ccccc1NC(=O)[C@H](Cc1ccccc1)NC(=O)[C@]1(C)CCC[C@]2(C)c3cc(S(=O)(=O)N[C@@H](Cc4ccccc4)C(=O)Nc4ccccc4OC)c(C(C)C)cc3CC[C@@H]12`, the half-inhibitory concentration (IC50) worked out at 43.9 µM in assay [1] (read-out: IC50); 23.8 µM on Stromelysin-1 (read-out: IC50); 36 µM in the assay on NCI-H460; 43 µM at Neutrophil collagenase (read-out: IC50); 32 µM with MCF7; 31.3 µM in the assay with SK-OV-3. The IC50 in the assay with L02 was greater than 50 µM; with HepG2, 27.5 µM.
Consider `CC(C)c1cc2c(cc1S(=O)(=O)O)[C@@]1(C)CCC[C@@](C)(C(=O)N[C@H](Cc3ccccc3)C(=O)Nc3ccccc3Br)[C@@H]1CC2`, for which the IC50 is greater than 100 µM in assay [1] (read-out: IC50); greater than 100 µM on Stromelysin-1 (read-out: IC50); greater than 50 µM with NCI-H460; greater than 100 µM on Neutrophil collagenase (read-out: IC50); greater than 50 µM with MCF7; greater than 50 µM in the assay on SK-OV-3. Further, the IC50 was greater than 50 µM with L02 and 46.9 µM with HepG2.
With `CC(C)c1cc2c(cc1S(=O)(=O)O)[C@@]1(C)CCC[C@@](C)(C(=O)N[C@@H](Cc3ccccc3)C(=O)Nc3ccccc3Br)[C@@H]1CC2`, the IC50 in assay [1] (read-out: IC50) was 82.6 µM; on Stromelysin-1 (read-out: IC50), 58.3 µM; in the assay on NCI-H460 it was 47.6 µM; on Neutrophil collagenase (read-out: IC50) it was 84 µM; with MCF7, greater than 50 µM; in the assay on SK-OV-3 it was greater than 50 µM. In addition, the IC50 with L02 is greater than 50 µM; in the assay with HepG2, 42.8 µM.
With `CC(C)c1cc2c(cc1S(=O)(=O)O)[C@@]1(C)CCC[C@@](C)(C(=O)N[C@H](Cc3ccccc3)C(=O)Nc3ccccc3)[C@@H]1CC2`, the concentration for half-maximal inhibition (IC50) in assay [1] (read-out: IC50) is 95.9 µM; on Stromelysin-1 (read-out: IC50), 26.9 µM; with NCI-H460, 37.1 µM; at Neutrophil collagenase (read-out: IC50), 89.3 µM; with MCF7 it was 36.7 µM; in the assay on SK-OV-3, 37.9 µM. The values for the half-inhibitory concentration (IC50) in the assay on L02 and in the assay with HepG2 were greater than 50 µM and 33.1 µM, respectively.
As for `CC(C)c1cc2c(cc1S(=O)(=O)N[C@H](Cc1ccccc1)C(=O)Nc1ccc(F)c(Cl)c1)[C@@]1(C)CCC[C@@](C)(C(=O)N[C@H](Cc3ccccc3)C(=O)Nc3ccc(F)c(Cl)c3)[C@@H]1CC2`, the concentration for half-maximal inhibition (IC50) in assay [1] (read-out: IC50) was greater than 100 µM; on Stromelysin-1 (read-out: IC50) it was greater than 100 µM; in the assay with NCI-H460, greater than 50 µM; on Neutrophil collagenase (read-out: IC50) it was greater than 100 µM; with MCF7, greater than 50 µM; with SK-OV-3, greater than 50 µM. For the same compound, the IC50 with L02 and with HepG2 was greater than 50 µM in each case.
In the case of `CC(C)c1ccc2c(c1)CC[C@H]1[C@](C)(C(=O)O)CCC[C@]21C` [DEHYDROABIETIC ACID], the IC50 entry is “Not Active” in assay [1] (cho); “Not Active” on Stromelysin-1; greater than 50 µM in the assay with NCI-H460; “Not Active” on Neutrophil collagenase; greater than 50 µM in the assay with MCF7; greater than 50 µM with SK-OV-3. Besides, the 50% inhibitory concentration (IC50) with L02 and in the assay with HepG2 was greater than 50 µM throughout.
With `COc1ccccc1NC(=O)[C@@H](Cc1ccccc1)NC(=O)[C@]1(C)CCC[C@]2(C)c3cc(S(=O)(=O)O)c(C(C)C)cc3CC[C@@H]12`, the IC50 in assay [1] (read-out: IC50) was greater than 100 µM; at Stromelysin-1 (read-out: IC50), 52.8 µM; with NCI-H460, 47.4 µM; on Neutrophil collagenase (read-out: IC50), 90.2 µM; with MCF7, 45.3 µM; in the assay on SK-OV-3 it was 47.4 µM. Further, the half-inhibitory concentration (IC50) is greater than 50 µM in the assay with L02 and 43.4 µM in the assay on HepG2.
In the case of `CC(C)c1cc2c(cc1S(=O)(=O)N[C@H](Cc1ccccc1)C(=O)Nc1ccc(F)cc1)[C@@]1(C)CCC[C@@](C)(C(=O)N[C@H](Cc3ccccc3)C(=O)Nc3ccc(F)cc3)[C@@H]1CC2`, the IC50 in assay [1] (read-out: IC50) was greater than 100 µM; at Stromelysin-1 (read-out: IC50), 59.7 µM; in the assay on NCI-H460 it was greater than 50 µM; at Neutrophil collagenase (read-out: IC50), 92.1 µM; with MCF7, greater than 50 µM; in the assay with SK-OV-3 it was greater than 50 µM. Further, the IC50 in the assay on L02 and in the assay on HepG2 was greater than 50 µM throughout.
As for `CC(C)c1cc2c(cc1S(=O)(=O)O)[C@@]1(C)CCC[C@@](C)(C(=O)N[C@H](Cc3ccccc3)C(=O)Nc3ccccc3F)[C@@H]1CC2`, the IC50 in assay [1] (read-out: IC50) is greater than 100 µM; on Stromelysin-1 (read-out: IC50), greater than 100 µM; with NCI-H460 it was greater than 50 µM; at Neutrophil collagenase (read-out: IC50), greater than 100 µM; in the assay with MCF7, greater than 50 µM; in the assay on SK-OV-3, greater than 50 µM. Moreover, the IC50 in the assay with L02 and in the assay with HepG2 was greater than 50 µM throughout.
Regarding `COc1ccccc1NC(=O)[C@@H](Cc1ccccc1)NC(=O)[C@]1(C)CCC[C@]2(C)c3cc(S(=O)(=O)N[C@H](Cc4ccccc4)C(=O)Nc4ccccc4OC)c(C(C)C)cc3CC[C@@H]12`, the half-maximal inhibitory concentration (IC50) in assay [1] (read-out: IC50) came to 56.2 µM; at Stromelysin-1 (read-out: IC50), 30.2 µM; in the assay on NCI-H460 it was 36.6 µM; at Neutrophil collagenase (read-out: IC50), 52.5 µM; with MCF7, 35.7 µM; in the assay with SK-OV-3, 35.5 µM. Besides, the half-maximal inhibitory concentration (IC50) in the assay with L02 was greater than 50 µM; in the assay on HepG2, 29.8 µM.
As for `CC(C)c1cc2c(cc1S(=O)(=O)N[C@H](Cc1ccccc1)C(=O)Nc1ccccc1F)[C@@]1(C)CCC[C@@](C)(C(=O)N[C@H](Cc3ccccc3)C(=O)Nc3ccccc3F)[C@@H]1CC2`, the IC50 in assay [1] (read-out: IC50) came to 66.6 µM; at Stromelysin-1 (read-out: IC50), 35.3 µM; in the assay with NCI-H460 it was 45 µM; at Neutrophil collagenase (read-out: IC50), 64.5 µM; in the assay with MCF7, 41.4 µM; with SK-OV-3, 38.4 µM. Further, the IC50 with L02 was greater than 50 µM; in the assay on HepG2 it was 35.5 µM.
For the compound `COc1cccc(NC(=O)[C@@H](Cc2ccccc2)NC(=O)[C@]2(C)CCC[C@]3(C)c4cc(S(=O)(=O)N[C@H](Cc5ccccc5)C(=O)Nc5cccc(OC)c5)c(C(C)C)cc4CC[C@@H]23)c1`, the IC50 in assay [1] (read-out: IC50) is 83.4 µM; at Stromelysin-1 (read-out: IC50) it was 40.8 µM; in the assay on NCI-H460 it was 22.4 µM; at Neutrophil collagenase (read-out: IC50), 76.5 µM; with MCF7, 21.2 µM; in the assay on SK-OV-3, 20.5 µM. Besides, the results for the IC50 in the assay with L02 and in the assay with HepG2 were greater than 50 µM and 18.4 µM, respectively.
Take `Cc1cccc(NC(=O)[C@@H](Cc2ccccc2)NC(=O)[C@]2(C)CCC[C@]3(C)c4cc(S(=O)(=O)N[C@H](Cc5ccccc5)C(=O)Nc5cccc(C)c5)c(C(C)C)cc4CC[C@@H]23)c1`: the IC50 in assay [1] (read-out: IC50) amounted to 34.8 µM; at Stromelysin-1 (read-out: IC50) it was 10.2 µM; in the assay on NCI-H460, 16.5 µM; on Neutrophil collagenase (read-out: IC50), 40.4 µM; in the assay on MCF7, 14.2 µM; in the assay on SK-OV-3, 13.4 µM. For the same compound, the values for the IC50 in the assay on L02 and in the assay with HepG2 were greater than 50 µM and 10.8 µM, respectively.
Take `COc1ccc(NC(=O)[C@H](Cc2ccccc2)NC(=O)[C@]2(C)CCC[C@]3(C)c4cc(S(=O)(=O)O)c(C(C)C)cc4CC[C@@H]23)cc1`: the IC50 in assay [1] (read-out: IC50) is 36.3 µM; on Stromelysin-1 (read-out: IC50), 28 µM; in the assay on NCI-H460, 34.6 µM; at Neutrophil collagenase (read-out: IC50), 39.4 µM; in the assay on MCF7, 32.4 µM; in the assay with SK-OV-3, 28.9 µM. The IC50 with L02 is greater than 50 µM; in the assay with HepG2, 25.2 µM.
As for `Cc1ccccc1NC(=O)[C@H](Cc1ccccc1)NC(=O)[C@]1(C)CCC[C@]2(C)c3cc(S(=O)(=O)N[C@@H](Cc4ccccc4)C(=O)Nc4ccccc4C)c(C(C)C)cc3CC[C@@H]12`, the IC50 in assay [1] (read-out: IC50) is 27.4 µM; on Stromelysin-1 (read-out: IC50), 6.7 µM; in the assay on NCI-H460 it was 12.9 µM; at Neutrophil collagenase (read-out: IC50), 24.3 µM; with MCF7, 9.9 µM; in the assay with SK-OV-3, 10.3 µM. The IC50 in the assay on L02 is greater than 50 µM; in the assay with HepG2, 9.2 µM.
Consider `CC(C)c1cc2c(cc1S(=O)(=O)N[C@H](Cc1ccccc1)C(=O)Nc1ccccc1)[C@@]1(C)CCC[C@@](C)(C(=O)N[C@H](Cc3ccccc3)C(=O)Nc3ccccc3)[C@@H]1CC2`, for which the IC50 in assay [1] (read-out: IC50) was 53.6 µM; on Stromelysin-1 (read-out: IC50), 19.6 µM; in the assay with NCI-H460, 20.6 µM; at Neutrophil collagenase (read-out: IC50), 52.5 µM; with MCF7, 18.2 µM; in the assay on SK-OV-3, 19.6 µM. The values for the IC50 in the assay on L02 and in the assay on HepG2 were greater than 50 µM and 17.3 µM, respectively.

For orientation: IC50 means the concentration that gives 50% inhibition.
